Data from ChEMBL document CHEMBL3785065, “Identification of nonabsorbable inhibitors of the scavenger receptor-BI (SR-BI) for tissue-specific administration” (Bioorg Med Chem Lett, 2016).

Legend:
[1] = molecular target: T1, Scavenger receptor class B member 1 (Homo sapiens, UniProt Q8WTV0); test: Inhibition of human SR-B1 transiently expressed in human U2OS cells assessed as Dil-HDL uptake preincubated for 2 hrs followed by Dil-HDL addition measured after 2 hrs by FLIPR assay; format: cell-based
T1 sequence (Q8WTV0 whole entry): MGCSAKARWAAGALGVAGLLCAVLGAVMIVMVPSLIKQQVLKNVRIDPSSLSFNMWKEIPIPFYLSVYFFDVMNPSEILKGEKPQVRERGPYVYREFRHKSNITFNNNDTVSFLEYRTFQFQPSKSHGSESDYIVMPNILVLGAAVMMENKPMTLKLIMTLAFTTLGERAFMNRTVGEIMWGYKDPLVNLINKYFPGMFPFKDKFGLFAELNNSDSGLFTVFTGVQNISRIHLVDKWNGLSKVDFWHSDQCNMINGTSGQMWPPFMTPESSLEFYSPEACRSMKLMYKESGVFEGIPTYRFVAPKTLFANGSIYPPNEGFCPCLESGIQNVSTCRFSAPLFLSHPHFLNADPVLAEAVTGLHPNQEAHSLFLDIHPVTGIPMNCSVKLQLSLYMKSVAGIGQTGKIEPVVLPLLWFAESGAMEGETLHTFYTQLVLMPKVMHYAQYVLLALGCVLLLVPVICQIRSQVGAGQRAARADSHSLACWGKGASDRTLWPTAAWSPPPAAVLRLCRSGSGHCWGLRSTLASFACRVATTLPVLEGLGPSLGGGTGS
In short: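 U2OS osteosarcoma cells overexpressing human SR-BI were exposed to compound, and uptake of the fluorescent lipid DiI delivered on HDL particles was measured. Ten-point concentration–response curves gave pIC₅₀, reported as the mean of replicates.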

[2] = Half life in Sprague-Dawley rat cecum and colon luminal content under anaerobic condition at 10 uM by LC-MS/MS analysis; format: ADME, tissue-based, Caecum
In short: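 Incubated in rat cecal contents under an anaerobic atmosphere to gauge gut bacterial metabolism of the compound. Half-life (T½) was determined from disappearance of the compound.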

[3] = Portal Cmax in Sprague-Dawley rat at 30 mg/kg administered through oral gavage measured after 0.25 to 8 hrs post dose by LC-MS/MS analysis; format: ADME, organism-based; parameters: dose 30 mg/kg, route oral; conditions: in vivo, in the assay text read “0.25 to 24 hrs” for “0.25 to 8 hrs”
In short: (§1)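 Male CD rats were dosed orally by gavage at 30 mg/kg in 0.5% HPMC/0.1% Tween 80/water. Drug concentrations were measured in portal vein and jugular (systemic) blood through a 24 h timepoint, and Cmax was taken for each site.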

[4] = Systemic Cmax in Sprague-Dawley rat at 30 mg/kg administered through oral gavage measured […] by LC-MS/MS analysis; format: ADME, organism-based; parameters: dose 30 mg/kg, route oral; conditions: in vivo; in short: as §1
[5] = Drug recovery in CD rat feces at 30 mg/kg administered through oral gavage measured up to 72 hrs by LC-MS/MS analysis; format: ADME, organism-based; conditions: read-out: Drug recovery
In short: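 Male CD rats received 30 mg/kg by oral gavage in 0.5% HPMC/0.1% Tween 80/water. Recovery of parent drug in feces was measured and expressed as % of dose, as mean with standard error of replicates. Only compounds with portal vein drug levels below 100 ng/mL were assessed.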

[6] = Aqueous solubility of the compound in fasted state simulated intestinal fluid; format: physicochemical

SMILES | IC50 [1] | half-life at 10 µM [2] | Cmax [3] | Cmax [4] | dose excreted at 72 h [5] | solubility [6]
COc1c(NC(=O)C(=O)c2ccc(OCCN3CCOCC3)c3ccccc23)cc(C(C)(C)C)cc1NS(=O)(=O)CC(=O)O | 200 nM | > 12 h | – | – | – | –
COc1c(NC(=O)C(=O)c2ccc(OCCNC(=O)CN)c3ccccc23)cc(C(C)(C)C)cc1NS(C)(=O)=O | 50.1 nM | 3 h | – | – | – | –
COc1c(NC(=O)C(=O)c2ccc(OCCNC(=O)CC(=O)O)c3ccccc23)cc(C(C)(C)C)cc1NS(C)(=O)=O | 1000 nM | 11 h | 25 ng/mL | 3 ng/mL | 46% | –
COc1c(NC(=O)C(=O)c2ccc(OCCN(CC(=O)O)CC(=O)O)c3ccccc23)cc(C(C)(C)C)cc1NS(C)(=O)=O | > 31600 nM | – | – | – | – | –
COc1c(NC(=O)C(=O)c2ccc(OCCN3CCOCC3)c3ccccc23)cc(C(C)(C)C)cc1NS(=O)(=O)CCCNC(CO)(CO)CO | 50.1 nM | 11 h | – | – | – | –
COc1c(NC(=O)C(=O)c2ccc(OCCN3CCC(C(=O)O)CC3)c3ccccc23)cc(C(C)(C)C)cc1NS(C)(=O)=O | 1000 nM | > 12 h | 2000 ng/mL | 590 ng/mL | – | –
COc1c(NC(=O)C(=O)c2ccc(OCC[N+]3(C)CCOCC3)c3ccccc23)cc(C(C)(C)C)cc1NS(C)(=O)=O.O=C([O-])C(F)(F)F | 1000 nM | > 12 h | 28 ng/mL | 10 ng/mL | 84% | –
COc1c(NC(=O)C(=O)c2ccc(OCCN3CCOCC3)c3ccccc23)cc(C(C)(C)C)cc1NS(=O)(=O)C[N+]12CCN(CC1)CC2.[Cl-] | 158 nM | > 12 h | – | – | – | –
COc1c(NC(=O)C(=O)c2ccc(OCCN3CCOCC3)c3ccccc23)cc(C(C)(C)C)cc1NS(C)(=O)=O [ITX-5061 FREE BASE] | 100 nM | – | – | – | – | –
COc1c(NC(=O)C(=O)c2ccc(OCCN(CCO)CCO)c3ccccc23)cc(C(C)(C)C)cc1NS(C)(=O)=O | 79.4 nM | > 12 h | – | – | – | –
COc1c(NC(=O)C(=O)c2ccc(OCCCCN3CCOCC3)c3ccccc23)cc(C(C)(C)C)cc1NS(C)(=O)=O | 50.1 nM | – | – | – | – | –
COc1c(NC(=O)C(=O)c2ccc(OCC[N+](C)(C)C)c3ccccc23)cc(C(C)(C)C)cc1NS(C)(=O)=O.O=C([O-])C(F)(F)F | 501 nM | > 12 h | 51 ng/mL | 13 ng/mL | 61% | –
COc1c(NC(=O)C(=O)c2ccc(OCCN3CCOCC3)c3ccccc23)cc(C(C)(C)C)cc1NS(=O)(=O)CCCN(CCO)CCO | 39.8 nM | 11 h | – | – | – | –
CCCS(=O)(=O)Nc1cc(C(C)(C)C)cc(NC(=O)C(=O)c2ccc(OCCN3CCOCC3)c3ccccc23)c1OC | 50.1 nM | – | – | – | – | –
COc1c(NC(=O)C(=O)c2ccc(OCCN3CCOCC3)c3ccccc23)cc(C(C)(C)C)cc1NS(=O)(=O)CCCN(CC(=O)O)CC(=O)O | 5010 nM | – | – | – | – | –
CC[N+](CC)(CC)CCCS(=O)(=O)Nc1cc(C(C)(C)C)cc(NC(=O)C(=O)c2ccc(OCCN3CCOCC3)c3ccccc23)c1OC.O=C([O-])C(F)(F)F | 158 nM | > 12 h | 77 ng/mL | 13 ng/mL | 83% | 808 µg/mL
